# Laboratory results as given in PMC7709506 (ESMO Open, 2020).
# Columns and labels:
# [1] = system: advanced or metastatic solid tumours; test: Preliminary antitumour activity; assay type: in vivo, human
# [2] = Plasma pharmacokinetics after single and multiple dosing; assay type: in vivo, human; conditions: for Accumulation ratio, geometric mean (CV %): AUC0–last day 15 / day 1; for Mean (SD) metabolite to parent ratio: ORM-21444 AUC0–last / ODM-203 AUC0–last
# How it was run: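 Oral once-daily test compound. Capsule single dose on day 1 after a low-phosphate light breakfast. In tablet cohorts, one capsule dose was followed a week later by continuous daily tablets from 200 mg. Plasma sampled on day 1 and day 8 or 15 predose and 0.1–24 h post-dose, plus predose from day 8. Cmax, Tmax and AUC0–last (linear trapezoidal) were log-transformed. Accumulation = day 15/day 1 AUC; metabolite ratio = metabolite/parent AUC.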
# [3] = system: cell lines with increased FGFR activity; conditions: cell lines with increased FGFR activity and known dependency on FGFR signalling; cited from earlier work
# UGT1A1 = conditions: human liver microsomes; cited from earlier work
compound,measurement,setting,value
Cn1cc(-c2ccc3c(c2)ncn3-c2cc(NS(=O)(=O)C3CC3)cc(-c3ccc(F)cc3F)c2)cn1 [ODM-203],overall response rate,"[1]; RECIST, all evaluable (7/76 patients)",9.2%
same,disease control rate,[1]; all evaluable,57.9%
same,median progression-free survival,[1]; non-FGFR patients,12.4 weeks
same,disease control rate,[1]; non-FGFR tumours,52.3%
same,overall response rate,[1]; non-FGFR tumours (3/44),6.8%
same,patients without disease progression at 16 weeks,[1]; non-FGFR tumours (16/42),38.1%
same,patients without disease progression at 16 weeks,[1]; overall (24/71),33.8%
same,median progression-free survival,[1]; patients with FGFR aberration(s),16.1 weeks
same,disease control rate,[1]; tumours with FGFR aberrations,65.6%
same,overall response rate,[1]; tumours with FGFR aberrations (4/32),12.5%
same,patients without disease progression at 16 weeks,[1]; tumours with FGFR aberrations (8/29),27.6%
same,interindividual variability of steady-state AUC (coefficient of variation),[2]; 400 mg tablet group at day 15,90%
same,"Accumulation ratio, geometric mean (CV %)",[2]; tablet 200 mg (n=3),2.3 (23)
same,"Accumulation ratio, geometric mean (CV %)",[2]; tablet 300 mg (n=3),2.3 (123)
same,"Accumulation ratio, geometric mean (CV %)",[2]; tablet 400 mg (n=24),5.5 (76)
same,Mean (SD) metabolite to parent ratio,"[2]; tablet 200 mg, Day 1 (n=3)",0.043 (0.022)
same,Mean (SD) metabolite to parent ratio,"[2]; tablet 200 mg, Day 15 (n=3)",0.085 (0.043)
same,Mean (SD) metabolite to parent ratio,"[2]; tablet 300 mg, Day 1 (n=3)",0.061 (0.030)
same,Mean (SD) metabolite to parent ratio,"[2]; tablet 300 mg, Day 15 (n=3)",0.094 (0.004)
same,Mean (SD) metabolite to parent ratio,"[2]; tablet 400 mg, Day 1 (n=25)",0.048 (0.034)
same,Mean (SD) metabolite to parent ratio,"[2]; tablet 400 mg, Day 15 (n=24)",0.117 (0.031)
same,average Tmax in different cohorts,[2]; after a single dose,6 to 10 h
same,individual Tmax range,[2]; after a single dose,3 to 24 h
same,average accumulation ratios,"[2]; based on AUC0–last, different cohorts",2.3–5.5
same,tablet formulation compared with capsule formulation,[2]; in vivo,higher exposure and lower variability
same,AUC ratio (metabolite ORM-21444 to ODM-203),[2]; steady state,less than 0.15
same,half-life,"[2]; suggested by accumulation ratios, different cohorts",30 to 70 h
same,"Cmax, geometric mean (CV %)","[2]; tablet 200 mg, Day 1 (n=3)",1539 (9) ng/mL
same,"Median (min, max) Tmax","[2]; tablet 200 mg, Day 1 (n=3)",8.0 (7.7 to 11.1) h
same,"Cmax, geometric mean (CV %)","[2]; tablet 200 mg, Day 15 (n=3)",3118 (28) ng/mL
same,Mean (SD) Caverage,"[2]; tablet 200 mg, Day 15 (n=3)",2560 (719) ng/mL
same,"Median (min, max) Tmax","[2]; tablet 200 mg, Day 15 (n=3)",8.0 (6.0 to 11.2) h
same,"Cmax, geometric mean (CV %)","[2]; tablet 300 mg, Day 1 (n=3)",2608 (46) ng/mL
same,"Median (min, max) Tmax","[2]; tablet 300 mg, Day 1 (n=3)",6.0 (4.1 to 6.1) h
same,"Cmax, geometric mean (CV %)","[2]; tablet 300 mg, Day 15 (n=3)",4906 (148) ng/mL
same,Mean (SD) Caverage,"[2]; tablet 300 mg, Day 15 (n=3)",5652 (5460) ng/mL
same,"Median (min, max) Tmax","[2]; tablet 300 mg, Day 15 (n=3)",6.1 (3.1 to 8.7) h
same,"Cmax, geometric mean (CV %)","[2]; tablet 400 mg, Day 1 (n=25)",1933 (49) ng/mL
same,"Median (min, max) Tmax","[2]; tablet 400 mg, Day 1 (n=25)",6.3 (3.1 to 24.7) h
same,"Cmax, geometric mean (CV %)","[2]; tablet 400 mg, Day 15 (n=24)",9070 (81) ng/mL
same,Mean (SD) Caverage,"[2]; tablet 400 mg, Day 15 (n=24)",8928 (5148) ng/mL
same,"Median (min, max) Tmax","[2]; tablet 400 mg, Day 15 (n=24)",6.0 (0.0 to 23.3) h
same,cell proliferation,[3],suppresses cell proliferation
same,IC50,UGT1A1,0.1 µM
